Laboratory results as given in ChEMBL document CHEMBL4316598, “Synthesis, antiproliferative and apoptosis induction potential activities of novel bis(indolyl)hydrazide-hydrazone derivatives” (Bioorg Med Chem, 2019).
The source made the active and inactive calls. The calls are words filed in the database; no cut-off is given here.

How the values were obtained:
[1] = tested on: MCF7; test: Induction of ROS generation in human MCF7 cells at 5 uM after 4 to 8 hrs in presence of NAC by DCFH-DA staining-based fluorescence spectrophotometric analysis; format: functional, cell-based
Procedure, shortened: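 DCFH-DA ROS: HeLa or MCF-7 cells at 2×10^6/well cultured 12 h, treated 4 or 8 h; t-BHP (10 μM) is the positive control. DCFH-DA 10 μM added for 10 min at 37 °C, cells washed twice with PBS. Fluorescence read at ex 485/em 520 nm. For the NAC arm, NAC (5 mM) is added to the medium before treatment.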

[2] = target: Mitogen-activated protein kinase; ERK1/ERK2 (Homo sapiens) (UniProt P27361+P28482); test: Activation of ERK1/2 phosphorylation in human MCF7 cells assessed as increase in ratio of phosphorylated ERK1/2 to total ERK1/2 level at 5 uM by ELISA; format: cell-based
Procedure, shortened: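 Cell-based ELISA: HeLa or MCF-7 cells (20×10^3/well) grown overnight at 37 °C, 5% CO2, treated with 5 μM, then fixed and blocked. Probed with rabbit anti-total and anti-phospho P38, JNK or ERK1/2 (1:100), then HRP anti-rabbit IgG. Result is the phospho/total ratio; inhibitor arms use […], […] or SP600125. n=3.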

[3] = tested on: HeLa; test: Induction of apoptosis in human HeLa cells assessed as early apoptotic cells at 1 uM after 8 hrs by annexin-V FITC/propidium iodide staining based flow cytometric analysis relative to control; format: functional
Procedure, shortened: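 Cells were grown in DMEM with 10% heat-inactivated FBS at 37 °C and 5% CO₂, then plated at 500,000 cells/well in 24-well plates. They were treated from a DMSO stock (DMSO ≤0.1%) for 8, 12 or 16 h. After a PBS wash, cells were resuspended in binding buffer (10 mM HEPES pH 7.4, 2.5 mM CaCl₂, 140 mM NaCl, 0.1% BSA), stained 40 min with FITC-annexin V, then with PI, and run on the flow cytometer immediately. Values are the mean of three independent experiments.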

[4] = tested on: A549; test: Cytotoxicity against human A549 cells assessed as reduction in cell viability after 4 hrs by MTT assay; format: functional, cell-based
Procedure, shortened: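 MTT: 10,000–20,000 cells/well attached for 16 h, then washed twice with serum-free RPMI. Treated with 1–200 µM for 4 h, 3 parallel runs per concentration. MTT added for 2 h; medium partly removed and isopropanol added. A590 read. Viability = (A treated − A doxorubicin)/(A medium − A doxorubicin)×100. Mean of three experiments, triplicate wells each.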

Mitogen-activated protein kinase; ERK1/ERK2 (Homo sapiens), sequence (P27361 whole entry, looked up): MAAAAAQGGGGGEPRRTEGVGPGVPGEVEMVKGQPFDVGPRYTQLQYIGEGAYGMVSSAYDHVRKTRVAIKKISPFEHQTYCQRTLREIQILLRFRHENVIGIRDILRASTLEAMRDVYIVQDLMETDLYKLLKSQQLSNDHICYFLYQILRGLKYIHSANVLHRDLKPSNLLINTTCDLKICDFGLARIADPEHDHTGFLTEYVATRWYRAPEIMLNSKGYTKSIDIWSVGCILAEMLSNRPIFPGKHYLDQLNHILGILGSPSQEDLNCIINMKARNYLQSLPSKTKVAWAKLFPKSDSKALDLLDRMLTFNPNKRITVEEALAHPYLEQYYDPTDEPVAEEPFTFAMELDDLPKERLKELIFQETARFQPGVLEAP
Mitogen-activated protein kinase; ERK1/ERK2 (Homo sapiens), sequence (P28482 whole entry, looked up): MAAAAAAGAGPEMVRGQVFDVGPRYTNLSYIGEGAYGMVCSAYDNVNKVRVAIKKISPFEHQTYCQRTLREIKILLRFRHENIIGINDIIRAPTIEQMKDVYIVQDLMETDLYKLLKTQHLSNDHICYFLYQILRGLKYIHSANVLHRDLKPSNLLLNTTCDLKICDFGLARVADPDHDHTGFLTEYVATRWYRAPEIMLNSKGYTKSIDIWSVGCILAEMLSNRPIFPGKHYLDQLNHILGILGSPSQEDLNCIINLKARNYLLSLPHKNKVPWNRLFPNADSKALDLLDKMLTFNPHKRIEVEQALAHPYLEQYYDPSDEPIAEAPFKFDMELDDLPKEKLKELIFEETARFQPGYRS

Activity [2]: Active
Compound: Cn1cc(/C=N\NC(=O)c2cn(C)c3ccc(Br)cc23)c2ccccc21
Activity [1]: inactive | Activity [3]: 19.15% | Activity [4]: Dose-dependent effect | IC50 ([4]; Homo sapiens, A549, 4 h, read-out: IC50): 0.793 to 5.49 µM
